Reference: ChEMBL document CHEMBL1154748, “4-Pyridylanilinothiazoles that selectively target von Hippel-Lindau deficient renal cell carcinoma cells by inducing autophagic cell death” (2010)
The source made the active and inactive calls. The rule behind the calls is not given here.

Legend:
[1] = Growth inhibition of VHL-null human RCC4 cells after 4 days by XTT assay; format: functional; conditions: RCC4, 96 h
Summary of the method: (§1)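 XTT read-out: 5000 cells/well plated, vehicle or drug added next day, 4-day exposure. Then phenol red-free medium with 0.3 mg/mL XTT, 20% FCS and 2.65 μg/mL N-methyldibenzopyrazine methyl sulfate, 1-2 h at 37 °C, absorbance at 450 nm. GI50 by linear interpolation; single determinations in triplicate. Ratio is the intraexperiment RCC4-VHL GI50 / RCC4 GI50.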

[2] = Ratio of IC50 for human RCC4-VHL cells to IC50 for VHL-null human RCC4 cells; format: functional; summary of the method: as §1
RCC4 = test: Induction of autophagy in VHL-null human RCC4 cells assessed as intracytoplasmic vacuoles at 5 uM after 24 h

Row | SMILES | GI50 [1] [nM] | RatioGI50 [2] | Activity (RCC4)
1 | c1cc(-c2csc(Nc3ccc4c(c3)CCC4)n2)ccn1 | 2000 | 10 | Active
2 | COCC#Cc1cnccc1-c1csc(Nc2cccc(C)c2)n1 | 620 | 45 | Active
